High-throughput results: PubChem BioAssay, several laboratories
NPY-Y1 antag – NPY-Y1 receptor antagonists, primary screen, cell-based | AID 1040, 2008 | inhibition, % at 3.6 µM | Neuropeptide Y receptor type 1 (Homo sapiens), P25929 | hit rate 1% among 200,000 | HEK293-CNG Y1 cells, membrane potential fluorescence; NPY at EC95, then isoproterenol;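 active = inhibition above the campaign mean inhibition of all tested compounds plus 3 SD, cut at about 20% in these data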
Target sequence (P25929 whole entry, looked up): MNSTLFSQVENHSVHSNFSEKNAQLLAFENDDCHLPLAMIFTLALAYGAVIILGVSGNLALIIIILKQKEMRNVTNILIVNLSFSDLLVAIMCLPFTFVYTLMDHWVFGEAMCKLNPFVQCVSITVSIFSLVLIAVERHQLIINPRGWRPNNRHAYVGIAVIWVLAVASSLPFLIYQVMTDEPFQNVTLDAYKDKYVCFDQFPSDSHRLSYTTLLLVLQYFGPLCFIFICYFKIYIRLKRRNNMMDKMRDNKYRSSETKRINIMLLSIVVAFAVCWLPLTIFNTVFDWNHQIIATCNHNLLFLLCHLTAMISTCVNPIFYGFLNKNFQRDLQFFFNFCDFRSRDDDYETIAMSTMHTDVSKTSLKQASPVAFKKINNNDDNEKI
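Assay system: HEK293 Y1/CNG channel cell line; Doses: single compound dose of 3.6 µM, 0.4% DMSO; Timing: dye 3 h, compound 60 min room temperature, stimulation 45 min; Technique: Membrane-potential fluorescent dye readout; Measure: % inhibition of NPY effect.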
Rad51 HR inh – human RAD51 strand exchange inhibitors, primary screen, biochemical, fluorescence; hit rate 0.085% among 200,000; inhibition, % at 10 µM; DNA repair protein RAD51 homolog 1 (Homo sapiens), Q06609; hRad51 DNA strand exchange, fluorescence dequenching;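 active = inhibition above 40% at the single screening dose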
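Material: hRad51 filaments on single-stranded DNA; Reagent: Donor/quencher-labelled 47-bp dsDNA substrate; Compound: 10 µM final, single point; Schedule: 37 °C 15-min filament assembly, 30-min compound preincubation, 15-min exchange; Technique: FRET fluorescence, excitation 485 nm, emission 520 nm; Benchmarks: control wells and blank wells on each plate.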
Measles CPE – compounds protecting cells from measles virus cytopathic effect, primary screen, measles RdRp inhibitor project, single point, MLSMR library, absorbance. Measles virus-infected cells, CPE protection. protection (pct of control), % at 4 µM. hit rate 1.5% among 140,000. AID 841, 2007; in the data active = protection mostly above about 24%, no sharp cut-off; inactive = mostly below about 26%
NPY2 pot ag – NPY-Y2 potentiators or agonists, primary screen, cell-based | hit rate 0.45% among 220,000 | cells expressing NPY-Y2, potentiator/agonist read-out | AID 1359, 2008 | activation, % at 3.6 µM; in the data active = activation above about 27%;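 also: cells stimulated with NPY near EC25 plus isoproterenol at EC100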
NPY-Y1 PAM-ag – NPY-Y1 receptor potentiators or agonists, primary screen, cell-based. hit rate 0.37% among 220,000. Neuropeptide Y receptor type 1 (Homo sapiens), P25929. activation, % at 3.6 µM. NPY-Y1 expressing cells, potentiator/agonist activation; in the data active = activation above about 33%, passing the limit was not always enough;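 also: cells stimulated with NPY at EC10 then isoproterenol at EC100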
NPY-Y2 antag – NPY-Y2 receptor antagonists, primary screen, cell-based. Neuropeptide Y receptor type 2 (Homo sapiens), P49146. NPY-Y2 expressing cells, antagonist mode. inhibition, % at 2.7 µM. hit rate 0.99% among 140,000. AID 793, 2007; in the data active = inhibition above about 17%
NPY-Y1 antag ct – NPY-Y1 receptor antagonists, selectivity check, counter-screen for NPY-Y2 antagonist project, cell-based. shares compounds with NPY-Y2 antag. cell-based NPY-Y1 antagonism counterscreen. inhibition, % at 3.6 µM. hit rate 19% among 710. AID 1256, 2008; in the data active = inhibition above about 20%;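 also: cells challenged with NPY then isoproterenol with cAMP sensed through a CNG channel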
NPY-Y2 ant conf – NPY-Y2 receptor antagonists, retest of hits, confirmation, HEK293-CNG cells, membrane potential fluorescence, triplicate | AID 1257, 2008 | hit rate 32% among 710 | shares compounds with NPY-Y2 antag | inhibition, % at 2.8 µM | HEK293 NPY-Y2 CNG channel;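 active = mean inhibition of triplicate wells above the hit cutoff set in the primary screen, cut at about 17% in these data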
Large screens that a line does not name were inactive (follow-up assays come after a bar, where shown). Sampled rows, rich in hits. Any-hit rate of the full collection: about 2.8%.

OC[C@H]1O[C@@H](n2cnc3c(Nc4ccccc4)ncnc32)[C@H](O)[C@@H]1O	NPY-Y2 antag 22 | NPY-Y1 antag ct inactive | NPY-Y2 ant conf 49
CN(CC(CC(=O)Nc1nncs1)c1ccccc1)S(=O)(=O)c1ccc(Br)cc1 (centres undefined)	NPY-Y2 antag 18 | NPY-Y1 antag ct inactive | NPY-Y2 ant conf inactive
Nc1c(-c2ccc(Cl)cc2)cnn1-c1cccc(C(F)(F)F)c1	none
CC(C)(C)NC(=O)C(c1ccc(F)cc1)N(Cc1ccco1)C(=O)Cn1nnc(-c2cccs2)n1 (centres undefined)	NPY-Y2 antag 24 | NPY-Y1 antag ct inactive | NPY-Y2 ant conf inactive
CC(CNS(=O)(=O)c1ccccc1)(c1ccccc1)N1CCOCC1 (centres undefined)	none
CC(=O)c1ccc(N(C(=O)Cn2nnc(-c3ccccc3)n2)C(C(=O)NC2CCCCC2)c2ccccn2)cc1 (centres undefined)	none
Cc1nc2nc(SCC(=O)c3ccc([N+](=O)[O-])cc3)[nH]c2cc1Br	none
Clc1ccc(OCCSc2nnnn2C2CCCCC2)cc1	NPY-Y2 antag 22 | NPY-Y1 antag ct inactive | NPY-Y2 ant conf 21
O=C(NC1CCCC1)C(c1cccs1)N(Cc1ccco1)C(=O)Cn1nnc(-c2cccs2)n1 (centres undefined)	none
NC(=S)Nc1cccc2cccnc12	none
CC(=O)c1ccc(N2Cc3ccccc3/C2=N\C(=O)Nc2ccc(Cl)cc2)cc1	NPY-Y2 antag 24 | NPY-Y1 antag ct 109 | NPY-Y2 ant conf 151
CCOC(=O)Cn1nc(-c2ccccc2)c2cnc3ccc(CC)cc3c21	NPY-Y2 antag 26 (no result: Rad51 HR inh) | NPY-Y1 antag ct inactive | NPY-Y2 ant conf inactive
COCCN(CCOC)S(=O)(=O)c1ccc(C(=O)Nc2nc(-c3ccccc3)c(C(=O)c3ccccc3)s2)cc1	none
Brc1cccc(-c2nnc(-c3ccccc3)o2)c1	NPY-Y2 antag 18 | NPY-Y1 antag ct inactive | NPY-Y2 ant conf inactive
COC(=O)c1ccc(COc2cccc(C)c2C)cc1	none (no result: Measles CPE, NPY-Y2 antag)
O=C(C1CC(c2ccc(F)cc2)=NO1)N1CCc2ccccc2C1 (centres undefined)	none
COc1ccc(C(=O)SC2=NCCS2)cc1	none
O=C(NCc1ccccn1)c1cc(-c2ccc(Cl)cc2)nc2ccccc12	NPY-Y2 antag 27 | NPY-Y1 antag ct inactive | NPY-Y2 ant conf inactive
CCC(C)(C)n1nnnc1C(c1ccccc1)N1CCN(C2CCCC2)CC1 (centres undefined)	NPY-Y2 antag 20 | NPY-Y1 antag ct inactive | NPY-Y2 ant conf inactive
CCC1Oc2ccc(C)cc2N(CC(=O)NCCC2=CCCCC2)C1=O (centres undefined)	NPY-Y2 antag 19 | NPY-Y1 antag ct inactive | NPY-Y2 ant conf inactive
O=C(C1CCC1)N1CCc2cc(S(=O)(=O)Nc3ccc4c(c3)OCO4)ccc21	NPY-Y2 antag 19 | NPY-Y1 antag ct inactive | NPY-Y2 ant conf inactive
Cn1cnnc1SCCOc1ccc(Cl)cc1	none (no result: Measles CPE, NPY-Y2 antag)
CCOC(=O)c1c(-c2ccc(C)o2)csc1NC(=O)CSc1nnc(C)s1	NPY-Y2 antag 18 | NPY-Y1 antag ct inactive | NPY-Y2 ant conf inactive
COc1ccc(-c2cc(C(F)(F)F)nc(NCc3ccco3)n2)cc1OC	NPY-Y2 antag 18 | NPY-Y1 antag ct inactive | NPY-Y2 ant conf inactive
CCCN(CCC)CCCNC(=O)C1c2cc(OC)c(OC)cc2C(=O)N(C)C1c1cccnc1 (centres undefined)	none (no result: Measles CPE, NPY-Y2 antag)
O=C(OCc1nnc(-c2ccccc2)o1)c1ccc2c(c1)OCO2	NPY-Y2 antag 20 | NPY-Y1 antag ct inactive | NPY-Y2 ant conf inactive
CCCCC(CC)C(=O)NCC(C)NC(=O)C(CC)CCCC (centres undefined)	NPY-Y2 antag 24 | NPY-Y1 antag ct inactive | NPY-Y2 ant conf inactive
COc1ccc2nc(/N=C/c3c(C)[nH]n(-c4ccc(C)cc4)c3=O)sc2c1	none
COc1cc(NC(=O)Cn2ccsc2=N)cc(OC)c1	none (no result: NPY-Y1 antag, Measles CPE, NPY-Y2 antag)
